A selection: hits, their analogues and other compounds. The true share with any hit is near 1.9%.
SENP1 inh – inhibitors of human SENP1 SUMO protease catalytic domain. Q9P0U3. recombinant SENP1 catalytic domain, CyPet-SUMO1-YPet FRET cleavage. inhibition, % at 10 µM. 0.21% of 360,000 active. AID 624204;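 active means inhibition at least 30% at 10 µM, raw YFP signal under a set limit, fluorescence ratio 0.5 to 1.5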;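 further: 0% = enzyme with DMSO and 100% = no enzyme wells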
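system = hSENP1 catalytic domain, recombinant | reagent = SFCypet-SUMO1-SFYpet substrate at 25 nM | doses = one dose per compound, 10 µM, 0.5% DMSO | incubation = enzyme reaction for 50 min at room temperature, dark | measured by = FRET, CFP and YFP emission | controls = no-enzyme low, enzyme-DMSO high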
ADAM17 inh – ADAM17 inhibition, QFRET primary screen; 0.83% of 370,000 active; inhibition, % at 6.95 µM; AID 720648; P78536; recombinant ADAM17, EDANS/DABCYL FRET peptide cleavage;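 active means inhibition above the mean of compounds lying between control limits plus 3 SD, set per campaign, cut at about 8.5% in these data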;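 further: 0% = DMSO-only wells as the low control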
FAS TE block – inhibitors of human fatty acid synthase thioesterase domain | P49327 | recombinant FAS-TE, OMFH fluorogenic substrate, fluorescence endpoint | inhibition, % at 15 µM | 0.67% of 360,000 active;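 active means compounds whose normalised, plate-corrected inhibition of enzyme fluorescence in the single-dose primary screen is 50% or more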;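 further: 0% = DMSO with enzyme and 100% = substrate without enzyme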
ADAM10 inh – inhibits human ADAM10 | recombinant ADAM10, EDANS/DABCYL FRET peptide cleavage, 3 h | inhibition, % at 7 µM | 0.62% of 370,000 active | AID 720582;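 active means inhibition above a per-campaign cutoff equal to the mean of compounds falling between control-based bounds plus 3 SD, cut at about 20% in these data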;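 further: 0% = DMSO wells while the 100% control is not disclosed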
Target sequence (O14672 214-748 limits assumed): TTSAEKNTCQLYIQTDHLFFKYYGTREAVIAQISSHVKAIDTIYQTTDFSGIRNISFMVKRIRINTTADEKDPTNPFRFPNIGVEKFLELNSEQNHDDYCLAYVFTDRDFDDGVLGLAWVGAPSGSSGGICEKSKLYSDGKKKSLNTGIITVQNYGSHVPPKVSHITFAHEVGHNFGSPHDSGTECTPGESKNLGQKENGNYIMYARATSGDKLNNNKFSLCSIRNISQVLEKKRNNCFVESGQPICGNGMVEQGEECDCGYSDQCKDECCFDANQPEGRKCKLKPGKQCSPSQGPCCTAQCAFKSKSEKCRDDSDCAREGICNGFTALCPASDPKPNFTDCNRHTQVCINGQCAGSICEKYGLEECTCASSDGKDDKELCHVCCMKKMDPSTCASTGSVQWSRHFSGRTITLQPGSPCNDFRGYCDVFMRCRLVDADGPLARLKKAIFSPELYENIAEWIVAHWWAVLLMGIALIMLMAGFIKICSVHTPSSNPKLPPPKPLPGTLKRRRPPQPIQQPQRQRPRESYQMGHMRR
ADAM10 ctr – inhibits human ADAM10 in ADAM17 exosite counter-screen | AID 743256 | inhibition, % at 6.95 µM | recombinant ADAM10, EDANS/DABCYL FRET peptide cleavage, 3 h | 47% of 2,900 active | shares compounds with ADAM17 inh;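 active means mean inhibition over the triplicate runs exceeds the activity threshold set in the earlier primary screen, cut at about 20% in these data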;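 further: 0% = DMSO wells and 100% = marimastat wells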
ADAM17 confirm – confirmation of inhibitors of human ADAM17. inhibition, % at 6.95 µM. 65% of 2,900 active. shares compounds with ADAM17 inh. recombinant ADAM17, EDANS/DABCYL QFRET peptide cleavage;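 active means mean inhibition across replicates above the hit cutoff set in the primary screen, cut at about 8.5% in these data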;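 further: 0% = DMSO wells and 100% = marimastat wells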
* = called active by the depositor; i = inactive; nt = no result given.

SMILES	SENP1 inh	ADAM17 inh	FAS TE block	ADAM10 inh	ADAM10 ctr	ADAM17 confirm
CC(C)(C)S(=O)(=O)/C(C#N)=C/c1cccn1S(=O)(=O)c1ccccc1	-0.2	9.4*	11.7	5.4	24.3*	11.8*
Oc1c(C(Nc2nccs2)c2ccc(C(F)(F)F)cc2)ccc2cccnc12 (configuration not stated)	-1.6	1.0	4.4	3.2	nt	nt
CCCCCCCCN1C(=O)[C@@H](CC(=O)N2CCN(C(=O)c3ccco3)CC2)C[C@@]2(C(=O)OC)C1=C[C@H](C(C)C)O[C@@H]2C1CC1	nt	3.6	nt	13.2	nt	nt
COc1cc(O)c(C(=O)O)c(CCc2ccccc2)c1	1.0	-0.2	-4.2	2.7	nt	nt
COc1ccc(Cc2nnc(N/N=C/c3ccc(O)cc3)[nH]c2=O)cc1OC	0.9	9.3*	-14.7	9.1	2.7	5.3
Cc1[nH]c2ccccc2c1C(=O)CSC(=S)N1CCCCC1	-0.9	10.7*	14.8	17.0	11.7	7.9
COc1cc(C=Nn2c(-c3cc(-c4ccccc4)n[nH]3)n[nH]c2=S)ccc1OC(C)=O	nt	0.5	nt	5.2	nt	nt
COc1ccccc1NC(=O)c1ccc(NC(=O)COC(=O)CCC2CCCC2)cc1	3.4	9.4*	34.4	13.4	27.2*	15.4*
O=C(COC(=O)[C@H](Cc1c[nH]c2ccccc12)NC(=O)c1ccc(Cl)cc1)Nc1ccc2c(c1)OCO2	-1.0	13.1*	26.2	15.0	35.8*	19.9*
Cc1c(Br)c([N+](=O)[O-])nn1CC(=O)Nc1ccccn1	1.1	-1.4	0.2	-0.2	nt	nt
C=CC[C@]12C[C@@]3(O[C@H](c4ccc(C(F)(F)F)cc4)N=C3C[C@H](c3ccc(OC)cc3)[C@H]1C)N(Cc1ccncc1)C2=O	nt	-1.4	nt	-3.3	nt	nt
Cc1cccc(Nc2nc(N)c([N+](=O)[O-])c(NCc3ccccc3)n2)c1	1.9	9.2*	37.5	13.3	10.4	5.5
CC1CCCN(C(=O)COC(=O)COc2ccc(C#N)cc2)C1 (configuration not stated)	1.4	-1.9	-8.5	-11.0	nt	nt
Cn1cc([N+](=O)[O-])c(C(=O)Nc2ccc(C(=O)N3CCCCC3)cc2)n1	1.1	-3.4	-8.2	-6.3	nt	nt
CCCn1nc([N+](=O)[O-])c(C(C#N)c2nc3ccccc3s2)c(Cl)c1=O (configuration not stated)	-46.3	8.6*	25.6	19.7	23.5*	17.5*
Cc1cccc(N2C(=O)CC(Sc3nc(C)cc(C)n3)C2=O)c1 (configuration not stated)	-0.7	0.2	-5.7	-2.8	nt	nt
CCOC(=O)[C@@]12CCCC3=C1N(CCC3)C(=O)[C@H]2CC(=O)NCCC(C)C	nt	-4.6	nt	-3.8	nt	nt
Cc1cc(NC(=O)/C(C#N)=C/c2ccco2)n(-c2ccccc2)n1	-2.2	9.0*	7.7	16.0	20.3*	11.2*
CCC(C)c1ccc(O)c(NC(=O)c2cncc(Br)c2)c1 (configuration not stated)	0.8	10.4*	10.1	18.9	13.5	9.8*
Cc1ccc(NC(=O)Cc2ccccc2Cl)cc1S(=O)(=O)N(C)C	-4.8	2.1	-3.1	2.7	nt	nt
O=C(CN1C(=O)CSc2ccc(S(=O)(=O)N3CCOCC3)cc21)NCCCN1CCCCC1	0.4	-3.2	-5.1	-24.3	nt	nt
O=C1/C(=C\c2cccc(O)c2O)SC(=S)N1Cc1ccccc1	14.9	0.7	26.7	-9.0	nt	nt
Cc1ccc(SCC(=O)OCC(=O)NCc2ccco2)cc1	2.3	9.2*	-7.9	-4.4	7.7	4.0
Clc1ccc(OCCOCCOc2cccc3cccnc23)c(Br)c1	-1.0	8.9*	20.1	13.4	12.0	12.5*
O=C(NCCn1cc(SCc2ccc(F)cc2)c2ccccc21)c1c(F)cccc1F	1.3	9.3*	32.1	12.1	41.3*	21.4*
SMILES	SENP1 inh	ADAM17 inh	FAS TE block	ADAM10 inh	ADAM10 ctr	ADAM17 confirm
O=S1(=O)CCN2C(c3ccc4c(c3)CCCC4)=CSC2=N1	0.5	8.7*	-4.4	7.9	23.5*	11.6*
CCN(CC)S(=O)(=O)c1cccc(NC(=O)CCSc2ccc(Cl)cc2)c1	1.4	9.2*	20.0	10.1	37.1*	17.3*
COc1cccc(C2NC(c3cccc(OC)c3O)C(C)C(=O)C2C)c1O (configuration not stated)	0.3	0.6	-7.0	0.8	nt	nt
O=C(COC(=O)c1cccc(NS(=O)(=O)/C=C/c2ccccc2)c1)Nc1ccccc1OC(F)F	0.2	9.9*	20.1	15.1	17.7	14.6*
COC(=O)C1=C(C)N(Cc2ccc(Br)cc2)C(=S)NC1c1ccc(F)cc1 (configuration not stated)	nt	9.3*	nt	10.1	19.3	12.0*
CC1C(=O)C(C)C(c2cc(Cl)ccc2O)NC1c1cc(Cl)ccc1O (configuration not stated)	-2.1	9.6*	26.7	17.9	32.5*	16.5*
COc1cc(C(O)c2nc(-c3csc4ccccc34)cs2)ccc1F (configuration not stated)	-0.4	10.0*	24.3	12.1	23.1*	16.7*
CC/C=C\[C@H](O)[C@H](O)C1=C(C)C(=O)[C@]2(O1)C(=O)N[C@@](OC)(C(=O)c1ccccc1)[C@@H]2O	nt	-5.7	nt	-6.5	nt	nt
O=C(NCC(=O)N1CCN(C(c2ccccc2)c2ccccc2)CC1)c1ccc(Br)o1	2.0	0.1	13.7	1.0	nt	nt
CC(=O)Nc1cccc(C(C)C2=CCCCC2)c1 (configuration not stated)	nt	4.9	nt	4.1	nt	nt
CC(C)(C)c1cc(C(=O)CCN2CCOCC2)cc(C(C)(C)C)c1O	0.4	9.4*	-1.6	13.5	-3.3	2.6
CC(=O)Nc1ccc(NC(=O)c2cc(-c3cc(C)cc(C)c3O)n[nH]2)cc1	3.1	-1.7	5.3	9.5	nt	nt
COc1cccc(NC(=O)NC2CCCCN(Cc3ccccc3C)C2=O)c1 (configuration not stated)	nt	-2.2	nt	2.4	nt	nt
O=C(Nc1ccc(Nc2ccccc2)cc1)c1ccc(Cl)c([N+](=O)[O-])c1	0.6	8.6*	36.5	16.7	27.7*	18.4*
O=C(c1ccc(O)cc1)c1ccc(O)cc1O	-1.6	0.7	-5.7	1.7	nt	nt
COc1cc(/C=N\NC(=O)c2ccccc2F)ccc1Oc1ccc([N+](=O)[O-])cn1	0.7	10.0*	11.3	15.3	6.4	7.4
CCCc1cc(=O)oc2c(C)c(OCc3nn[nH]n3)ccc12	-1.6	-125.3	20.4	-342.4	nt	nt
COc1ccc(-c2cccc3[nH]c4c(c23)CCN2C(=O)[C@H]3[C@H](C)ON(C)[C@H]3C[C@@H]42)cc1	nt	-165.9	nt	i	nt	nt
COc1ccc(N2CCN(CCNS(=O)(=O)c3c(C(C)C)cc(C(C)C)cc3C(C)C)CC2)cc1	nt	6.2	nt	11.0	nt	nt
CCCCCCCCN1C(=O)[C@@H](CC(=O)NCCCOCCCC)C[C@@]2(C(=O)OC)C1=C[C@H](C(C)C)O[C@@H]2C1CC1	nt	0.3	nt	5.1	nt	nt

Screening results deposited in PubChem BioAssay by several laboratories.
